Compounds with a hit are over-represented: about 1.5% of the library has one in this group of screens.
CCR6 antagonist = blocks CCL20-driven beta-arrestin recruitment at human CCR6. AID 493098. hit rate 0.49% among 340,000. inhibition, % at 20 µM. CHO-K1 CCR6 PathHunter beta-arrestin, luminescence, CCL20-stimulated. P51684;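 active = compounds whose inhibition of the agonist-driven luminescence signal at 20 µM reaches about 50%, limit read from the data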;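 also: cells stimulated with CCL20 at 14 nM final; plate controls were DMSO with CCL20 for no effect and DMSO without agonist for full effect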
CXCR6 inh = CXCR6 (human) receptor inhibition; O00574; CHO-K1 PathHunter CXCR6 beta-arrestin, luminescence; inhibition, % at 20 µM; hit rate 0.36% among 360,000; in the data active = inhibition above about 34%, passing the limit was not always enough;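 also: antagonist mode with CXCL16 agonist at 10 nM final; 0% = 10 nM CXCL16 with DMSO and 100% = unstimulated wells without agonist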
Target sequence (O00574 whole entry, looked up): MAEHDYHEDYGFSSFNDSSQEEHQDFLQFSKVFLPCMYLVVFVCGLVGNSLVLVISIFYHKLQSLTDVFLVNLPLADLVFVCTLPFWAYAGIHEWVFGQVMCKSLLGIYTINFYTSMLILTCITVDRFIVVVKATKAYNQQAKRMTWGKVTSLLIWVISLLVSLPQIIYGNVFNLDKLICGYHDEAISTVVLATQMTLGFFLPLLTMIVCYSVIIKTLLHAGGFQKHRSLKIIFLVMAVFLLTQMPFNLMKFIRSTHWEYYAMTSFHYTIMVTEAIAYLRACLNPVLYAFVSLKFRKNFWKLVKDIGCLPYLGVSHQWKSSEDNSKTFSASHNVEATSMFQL
EBI2 antag = blocks human EBI2 receptor beta-arrestin signaling. EBI2 beta-arrestin recruitment, luminescence, 7a,25-OHC stimulated. inhibition, % at 5 µM. hit rate 0.81% among 360,000. AID 651636; in the data active = inhibition above about 38%;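 also: enzyme fragment complementation signal reports receptor beta-arrestin coupling in cells; 0% = agonist plus DMSO wells and 100% = wells without agonist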
Target sequence (P32249 whole entry, looked up, the tested form may be a part): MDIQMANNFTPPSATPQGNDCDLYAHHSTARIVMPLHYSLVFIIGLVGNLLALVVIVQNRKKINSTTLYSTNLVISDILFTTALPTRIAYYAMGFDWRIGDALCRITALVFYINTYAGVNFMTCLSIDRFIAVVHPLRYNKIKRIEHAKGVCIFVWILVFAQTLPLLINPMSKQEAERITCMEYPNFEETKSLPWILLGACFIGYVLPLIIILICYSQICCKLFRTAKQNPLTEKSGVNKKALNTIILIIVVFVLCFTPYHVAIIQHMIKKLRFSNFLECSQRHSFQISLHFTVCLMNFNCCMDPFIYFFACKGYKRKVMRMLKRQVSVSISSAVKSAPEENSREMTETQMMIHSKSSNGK
APJ ag = agonists of human APJ apelin receptor | CHO-K1 APJ PathHunter beta-arrestin, luminescence; 0% DMSO wells, 100% apelin | activation, % at 20 µM | hit rate 0.11% among 330,000;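 active = activation more than six SD over the plate average, tested at 20 µM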;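 also: 0% = DMSO alone and 100% = apelin-13 at 10 nM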
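Assay system – PathHunter CHO-K1 APJ (AGTRL-1) beta-arrestin reporter cells · Compound – one dose, 20 µM compound, 1% DMSO · Timing – compound 90 min 25 °C, reagent 1 h · Measured by – luminescence from split beta-galactosidase complementation, Galacton Star/Emerald II substrate · Measure – beta-arrestin recruitment to APJ as agonist activity, luminescent signal · Benchmarks – DMSO vs Apelin-13 10 nM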
APJ antagonist = antagonists of human APJ apelin receptor; P35414; CHO-K1 APJ beta-arrestin complementation, luminescence; inhibition, % at 20 µM; hit rate 0.32% among 330,000;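 active = inhibition above about 40% at 20 µM, limit read from the data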;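 also: cells challenged with 10 nM apelin-13 agonist together with compound; plate controls were apelin-13 plus DMSO wells for no effect and DMSO wells lacking apelin-13 for full effect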
APJ antag confirm = APJ receptor antagonism confirmation; inhibition, % at 20 µM; AID 2766; shares compounds with APJ antagonist; APJ beta-arrestin recruitment, luminescence, antagonist mode; hit rate 66% among 950; in the data active = inhibition above about 50%
* marks the source's active call; other numbers are inactive results; . = no result given.

SMILES	CCR6 antagonist	CXCR6 inh	EBI2 antag	APJ ag	APJ antagonist	APJ antag confirm
O=C(CNc1ccccc1C(=O)O)c1ccccc1	79.1*	68.2*	1.3	-14.0	41.1*	149.4*
CC(=O)c1ccc(NC(=O)CCC(=O)OCC(=O)c2cccc([N+](=O)[O-])c2)cc1	54.9*	21.9	1.9	-14.2	43.1*	76.8*
COc1cc(/C=C2\SC(=S)N(C(C(=O)O)c3ccccc3)C2=O)ccc1O (stereo unspecified)	47.1	42.0*	0.4	-10.2	50.0*	91.2*
CCc1nc2ccc(C(=O)N3CCN(c4cccc(OC)c4)CC3)cc2nc1CC	13.7	5.1	-2.6	-3.7	10.1	.
O=C1NC(=Nc2ccccc2Cl)S/C1=C\c1cc([N+](=O)[O-])ccc1O	35.0	24.6	5.0	-5.1	30.7	.
N#CC(=C1C=CC(=NO)C(Cl)=C1)c1ccccc1	.	33.0	14.9	.	.	.
O=[N+]([O-])c1ccc(N2CCN(S(=O)(=O)c3ccccc3)CC2)c2cccnc12	52.0*	31.1	15.6	-5.5	45.8*	64.7*
COc1ccc(C=C(C#N)C(=O)c2ccccc2)cc1	.	6.1	0.2	.	.	.
CC(C)CNc1nnnc2c1sc1nc(N3CCOCC3)c3c(c12)CCCC3	17.4	17.4	22.5	0.5	15.0	.
C[C@@H](NC(=O)/C(C#N)=C/c1ccc(O)c(O)c1)c1ccccc1	39.7	15.7	6.7	-2.7	16.0	.
Cc1c(C(=O)NNc2cc(=O)n(C)c(=O)n2C)cccc1[N+](=O)[O-]	15.1	5.0	6.4	-3.4	15.6	.
COC(=O)c1ccncc1C(=O)Nc1ccc(Oc2ncc(C(F)(F)F)cc2Cl)cc1	-12.5	-2.7	-10.9	0.4	9.4	.
COc1ccc(/C=C2/C(=O)N(c3ccccc3)N=C2C)cc1OC	16.2	7.3	7.6	0.4	46.6*	6.9
CCCCCCCc1ccc(C2NC(=S)NC3=C2C(=O)c2ccccc23)cc1 (stereo unspecified)	13.0	.	.	-5.0	56.2*	23.2
O=C1OC(c2ccc(F)cc2)=C/C1=C\c1ccc(O)cc1	52.1*	34.9	14.0	-5.8	42.6*	73.6*
COc1ccc(/C=C/C(=O)N2CCN(C)CC2)cc1OC	-4.0	-8.0	-4.2	-2.5	8.9	.
Cc1nnc(NC(=O)c2ccc(Br)o2)s1	5.8	3.0	-9.9	-1.3	15.1	.
O=C(c1ccncc1)c1ccc(NS(=O)(=O)c2ccc(Br)s2)cc1	8.1	-0.4	2.9	0.7	8.3	.
CCOC(=O)C1=CCN(S(=O)(=O)c2ccccc2)C1c1ccc(Cl)cc1 (stereo unspecified)	.	4.9	2.4	.	.	.
CC(=O)NCCNC(=O)C1CCCCN1S(=O)(=O)c1ccccc1 (stereo unspecified)	8.8	9.4	-0.7	-3.3	-9.6	.
COc1cc(/C=C2\SC(=S)N(C(Cc3ccccc3)C(=O)O)C2=O)ccc1O (stereo unspecified)	30.0	25.8	-6.5	-7.0	47.5*	82.2*
COc1ccc(N2CCOCC2)c(NC(=O)c2ccc3c(c2)OCO3)c1	19.9	1.0	-3.9	-1.4	51.0*	29.6
CC1(C)CC2(CCO1)OC(=O)CC2C(=O)Nc1ccccc1Cl (stereo unspecified)	8.9	2.5	-0.9	-0.4	-3.7	.
CC1(C)Cc2nc3sc4c(=O)n(Cc5ccccc5)cnc4c3cc2CS1	11.8	2.3	11.7	-1.1	59.0*	20.2
CC(C)OC(=O)N(C)C[C@@H]1OCc2cnnn2CCCC(=O)N([C@H](C)CO)C[C@@H]1C	.	0.6	-1.6	.	.	.
SMILES	CCR6 antagonist	CXCR6 inh	EBI2 antag	APJ ag	APJ antagonist	APJ antag confirm
CCOC(=O)C1CCN(c2nc(C)nc3c2oc2ccccc23)CC1	3.0	2.9	1.1	-4.9	44.6*	29.9
CCCn1c(SCC(=O)NCc2ccc3c(c2)OCO3)n[nH]c1=O	-0.6	7.0	-4.7	-2.0	-16.2	.
O=C(CN1c2ccccc2Sc2ccccc21)NNC(=S)Nc1ccc(Cl)cc1	28.0	14.4	5.3	-13.4	51.3*	70.0*
O=C(Nc1ccc2c(c1)OCCO2)C(CCc1ccccc1)N1CCC(Cc2ccccc2)CC1 (stereo unspecified)	.	14.8	14.4	.	.	.
O=C(Cc1ccccc1F)Nc1cccc(S(=O)(=O)N2CCOCC2)c1	18.8	5.5	2.8	-5.0	11.0	.
Cc1nn(Cc2ccc(Cl)cc2)c(C)c1NC(=O)C1CC=CCC1C(=O)O (stereo unspecified)	20.3	-0.8	-9.1	-2.2	50.2*	32.7
NS(=O)(=O)c1ccc(N=Nc2c(=O)[nH]n3c(=O)c4c([nH]c23)CCCC4)cc1	35.4	24.7	7.7	-8.6	45.3*	58.0*
COc1cc2c3nnc(-c4ccc(F)cc4)c-3cn(Cc3ccc(F)cc3)c2cc1OC	13.3	6.4	7.3	4.0	26.7	.
O=C(c1ccco1)C(O)c1ccco1 (stereo unspecified)	58.5*	34.1	-10.7	-12.6	52.3*	98.4*
COc1ccc(-c2cc(C(=O)N3CCN(Cc4ccccc4)CC3)no2)cc1OC	-7.9	-12.3	-18.5	-1.8	-26.9	.
COc1ccc(NC(=O)c2cc(=O)c3ccccc3o2)cn1	12.7	-9.0	4.7	0.2	9.7	.
O=C(NCc1ccccc1)C(CCc1ccccc1)n1c(=O)c(-c2ccccc2)nc2ccccc21 (stereo unspecified)	.	.	13.1	.	.	.
COc1cc(/C=C2\SC(=S)N(Nc3ncc(C(F)(F)F)cc3Cl)C2=O)ccc1O	67.7*	60.0*	39.5	-19.7	51.1*	105.4*
O=C1c2cccc(O)c2C(=O)c2c(O)cc(CO)cc21	4.2	.	.	1.7	-134.8	.
CC1(C)Cc2c(C#N)c(SCCC#N)nc(N3CCOCC3)c2CO1	6.1	-0.4	9.9	-0.6	-0.8	.
O=[N+]([O-])c1ccc(S(=O)(=O)c2ccccc2)nc1	71.2*	52.1*	-12.8	5.9	43.0*	50.6*
Cc1ccc(C(C[N+](=O)[O-])Sc2ccc(N)cc2)cc1 (stereo unspecified)	51.7*	53.1*	-28.9	0.5	46.4*	73.8*
Cc1nc2c(-c3ccccc3)c(C)[nH]n2c(=O)c1Cc1ccccc1	19.4	1.3	1.1	-2.5	12.3	.
Cc1ccc2nc(-c3cccc(SC4CCCCC4)c3)c(NC3CCCCC3)n2c1	33.6	17.0	30.6	-0.7	4.0	.
C=CCn1c(=O)[nH]c2cc(C(=O)N3CC=C(c4ccccc4)CC3)ccc2c1=O	11.6	-16.8	0.9	-4.5	52.5*	-12.9
O=C(Cc1ccccc1)NCC(=O)OCC(=O)c1ccc(Cl)c([N+](=O)[O-])c1	90.9*	48.3*	16.9	-11.1	89.3*	143.7*
CC(CCc1ccccc1)NC(=O)COC(=O)c1ccc([N+](=O)[O-])cc1 (stereo unspecified)	0.6	-2.7	-10.4	0.2	-4.7	.
COc1ccc(N2CC(C(=O)Nc3ccccc3C(=O)NC3CC3)CC2=O)cc1 (stereo unspecified)	2.3	-13.6	-11.1	1.0	40.6*	7.1
O=C(CN1C(=O)C2CC=CCC2C1=O)OCC(=O)c1ccc(Cl)c([N+](=O)[O-])c1 (stereo unspecified)	79.1*	58.2*	14.5	-31.6	78.9*	149.1*
